Data as given in ChEMBL document CHEMBL1140372, “Synthesis, structure-activity relationships, and biological properties of 1-heteroaryl-4-[omega-(1H-indol-3-yl)alkyl]piperazines, novel potential antipsychotics combining potent dopamine D2 receptor antagonism with potent serotonin reuptake inhibition” (J Med Chem, 2005).

Key:
D(2) dopamine receptor [1] = target: T1, D(2) dopamine receptor (Homo sapiens, UniProt P14416); assay: In vitro inhibitory constant against [3H]spiperone binding to human dopamine D2 receptor expressed in CHO cells; assay type: cell-based
T1 sequence (P14416 whole entry): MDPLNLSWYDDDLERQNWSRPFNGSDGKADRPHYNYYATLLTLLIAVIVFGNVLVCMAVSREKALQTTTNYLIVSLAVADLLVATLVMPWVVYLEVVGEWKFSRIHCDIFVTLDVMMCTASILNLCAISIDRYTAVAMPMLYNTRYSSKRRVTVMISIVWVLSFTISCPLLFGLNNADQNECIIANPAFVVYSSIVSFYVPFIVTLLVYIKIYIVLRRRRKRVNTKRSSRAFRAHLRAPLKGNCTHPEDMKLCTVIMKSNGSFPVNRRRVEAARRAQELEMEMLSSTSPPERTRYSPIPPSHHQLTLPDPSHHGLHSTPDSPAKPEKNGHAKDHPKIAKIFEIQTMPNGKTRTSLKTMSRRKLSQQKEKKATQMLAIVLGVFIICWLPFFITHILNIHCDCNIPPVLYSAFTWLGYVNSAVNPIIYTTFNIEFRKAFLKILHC

[2] = target: Sodium-dependent serotonin transporter (Rattus norvegicus, UniProt P31652); assay: In vitro inhibitory constant against [3H]paroxetine binding to rat frontal cortex membrane serotonin reuptake site; assay type: tissue-based
Sodium-dependent serotonin transporter, sequence (P31652 whole entry): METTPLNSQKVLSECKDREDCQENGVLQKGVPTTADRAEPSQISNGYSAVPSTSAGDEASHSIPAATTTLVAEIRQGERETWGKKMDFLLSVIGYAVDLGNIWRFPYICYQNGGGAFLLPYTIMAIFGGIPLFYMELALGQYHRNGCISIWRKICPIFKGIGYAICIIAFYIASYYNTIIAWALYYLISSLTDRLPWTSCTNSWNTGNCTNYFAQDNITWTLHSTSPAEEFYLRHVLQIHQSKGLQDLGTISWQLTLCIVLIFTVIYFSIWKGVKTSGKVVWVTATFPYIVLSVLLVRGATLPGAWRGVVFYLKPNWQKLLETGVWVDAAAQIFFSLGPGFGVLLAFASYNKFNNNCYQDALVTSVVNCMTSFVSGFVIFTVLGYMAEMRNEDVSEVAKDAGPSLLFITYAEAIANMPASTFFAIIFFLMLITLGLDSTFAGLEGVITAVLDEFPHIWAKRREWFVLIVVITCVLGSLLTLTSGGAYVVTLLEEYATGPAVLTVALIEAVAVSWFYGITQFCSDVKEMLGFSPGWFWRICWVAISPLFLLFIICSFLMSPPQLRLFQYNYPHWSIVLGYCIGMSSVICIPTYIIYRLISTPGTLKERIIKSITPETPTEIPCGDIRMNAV
How it was run: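 Rat frontal cortex membranes; serotonin reuptake sites labelled with [3H]paroxetine in competition binding. Ki (nM) calculated from at least three independent experiments.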

[3] = target: Sodium-dependent serotonin transporter (Mus musculus) (UniProt Q60857); assay: Effective dose against potentiation of 5-HTP induced serotonin syndrome in mice upon oral administration (Serotonin reuptake inhibitory activity); assay type: functional, organism-based
Sodium-dependent serotonin transporter (Mus musculus), sequence (Q60857 whole entry): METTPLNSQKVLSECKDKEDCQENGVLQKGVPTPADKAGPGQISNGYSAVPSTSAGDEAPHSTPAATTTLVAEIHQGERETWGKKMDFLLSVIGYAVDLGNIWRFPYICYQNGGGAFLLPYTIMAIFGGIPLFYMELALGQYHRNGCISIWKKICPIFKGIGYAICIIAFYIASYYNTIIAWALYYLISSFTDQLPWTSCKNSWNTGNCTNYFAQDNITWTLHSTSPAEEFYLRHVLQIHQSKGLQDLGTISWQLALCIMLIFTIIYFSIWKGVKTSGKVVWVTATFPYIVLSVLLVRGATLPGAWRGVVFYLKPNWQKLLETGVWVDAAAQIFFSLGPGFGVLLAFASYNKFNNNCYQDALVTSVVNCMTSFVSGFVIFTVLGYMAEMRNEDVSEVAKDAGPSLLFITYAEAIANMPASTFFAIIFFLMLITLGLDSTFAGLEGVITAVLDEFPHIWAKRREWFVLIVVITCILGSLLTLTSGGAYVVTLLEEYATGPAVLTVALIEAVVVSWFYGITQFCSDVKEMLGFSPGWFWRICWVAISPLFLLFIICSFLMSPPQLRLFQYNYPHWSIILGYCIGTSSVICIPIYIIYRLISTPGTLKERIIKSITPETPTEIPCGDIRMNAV

D(2) dopamine receptor [4] = target: T1, D(2) dopamine receptor; assay: In vitro inhibitory constant against [3H]spiperone binding to human dopamine D2 receptor expressed in CHO cells; NA= not active; assay type: cell-based
How it was run: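 Membrane preparation from CHO cells transfected with human D2L receptor; competition binding against [3H]spiperone.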

SMILES	Ki (D(2) dopamine receptor [1]) [nM]	Ki [2] [nM]	ED50 [3] [mg/kg]	Ki (D(2) dopamine receptor [4])
c1cc2c(c(N3CCN(CCCCc4c[nH]c5ccccc45)CC3)c1)OCCO2	5.1	60	> 30	
Fc1ccc2[nH]cc(CCCN3CCN(c4cccc5c4OCCO5)CC3)c2c1	19		2	
c1cc2c(c(N3CCN(CCCc4c[nH]c5ccccc45)CC3)c1)CCCO2	20.3		100	
c1cc2c(c(N3CCN(CCCCCc4c[nH]c5ccccc45)CC3)c1)OCCO2	9.1			
Clc1ccc2[nH]cc(CCCN3CCN(c4cccc5c4OCCO5)CC3)c2c1	31.6	0.5		
Cc1ccc2[nH]cc(CCCN3CCN(c4cccc5c4OCCO5)CC3)c2c1		0.4		
CN1CCCc2c1cccc2N1CCN(CCCc2c[nH]c3ccccc23)CC1	90	7.4		
c1cc2c(c(N3CCN(CCc4c[nH]c5ccccc45)CC3)c1)OCCO2	45	12		
c1cc2c(c(N3CCN(CCCc4c[nH]c5ccccc45)CC3)c1)OCCO2	21		22	
Fc1cccc2[nH]cc(CCCN3CCN(c4cccc5c4OCCO5)CC3)c12	8.1		32	
COc1ccc2[nH]cc(CCCN3CCN(c4cccc5c4OCCO5)CC3)c2c1	15			
c1cc2c(c(N3CCN(CCCc4c[nH]c5ccccc45)CC3)c1)CCCN2	11.3	1.1	15	
Clc1ccc2c(CCCN3CCN(c4cccc5c4OCCO5)CC3)c[nH]c2c1	2.1		86	
c1ccc2c(CCC3CCNCC3)c[nH]c2c1 [INDALPINE]				Not Active
Clc1cccc2[nH]cc(CCCN3CCN(c4cccc5c4OCCO5)CC3)c12	24			
Fc1ccc2c(CCCN3CCN(c4cccc5c4OCCO5)CC3)c[nH]c2c1			30	

Further lines, results first:

Ki (D(2) dopamine receptor [1]) [nM]	Ki [2] [nM]	ED50 [3] [mg/kg]	Ki (D(2) dopamine receptor [4])	SMILES
15.9				Cc1cccc2c(CCCN3CCN(c4cccc5c4OCCO5)CC3)c[nH]c12
1	3	10		C[C@@H]1Oc2c(cccc2N2CCN(CCCc3c[nH]c4c(F)cccc34)CC2)NC1=O
4.7	0.7	0.7		C[C@@H]1Oc2c(cccc2N2CCN(CCCc3c[nH]c4ccc(F)cc34)CC2)NC1=O
7.4	2.8	7.3		CC1(C)Oc2c(cccc2N2CCN(CCCc3c[nH]c4ccccc34)CC2)NC1=O
4.3	0.6	30		O=C1COc2c(cccc2N2CCN(CCCc3c[nH]c4ccccc34)CC2)N1
6.9	0.2	0.15		C[C@H]1Oc2c(cccc2N2CCN(CCCc3c[nH]c4ccc(F)cc34)CC2)NC1=O
17.9	1.5	100		c1cc2c(c(N3CCN(CCCc4c[nH]c5ccccc45)CC3)c1)OCCN2
15.5				Clc1cccc2c(CCCN3CCN(c4cccc5c4OCCO5)CC3)c[nH]c12
5.3	2.4	30		C[C@H]1Oc2c(cccc2N2CCN(CCCc3c[nH]c4c(F)cccc34)CC2)NC1=O
35.7	1.4	5.6		CC1Oc2c(N3CCN(CCCc4c[nH]c5ccccc45)CC3)cccc2N(C)C1=O (stereo unspecified)
11.4	1.5	9		O=C1CCc2c(cccc2N2CCN(CCCc3c[nH]c4ccccc34)CC2)N1
1	1	> 10		C[C@@H]1Oc2c(cccc2N2CCN(CCCc3c[nH]c4ccccc34)CC2)NC1=O
10.6		28.4		Fc1cccc2c(CCCN3CCN(c4cccc5c4OCCO5)CC3)c[nH]c12
8.7	0.5	3		C[C@H]1Oc2c(cccc2N2CCN(CCCc3c[nH]c4ccccc34)CC2)NC1=O
15	2.7	> 100		CC1CNc2cccc(N3CCN(CCCc4c[nH]c5ccccc45)CC3)c2C1 (stereo unspecified)
4.5	0.4	3		CC1Oc2c(cccc2N2CCN(CCCc3c[nH]c4ccccc34)CC2)NC1=O (stereo unspecified)
